Legend:
[1] = Antiproliferative activity against human NPC-TW01 cells after 72 hrs by MTT assay; assay type: functional; settings: NPC-TW01, 72 h
Method in brief: (§1)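 Cells were exposed to a range of concentrations for 72 h. Compounds came from 20 mM stocks in 100% DMSO. Cells were then given MEM with 0.4 mg/mL MTT for 2 h, and formazan was read at 570 nm. GI50 was taken from percentage conversion relative to mock-treated controls and reported as mean SD of three independent experiments.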

NCI-H661 = assay: Antiproliferative activity against human NCI-H661 cells after 72 hrs by MTT assay; assay type: functional; settings: NCI-H661, 72 h; method in brief: as §1
MT2 = assay: Antiproliferative activity against human MT2 cells after 72 hrs by MTT assay; assay type: functional; settings: MT2, 72 h; method in brief: as §1
[2] = Cell cycle arrest in human NPC-TW01 cells assessed as accumulation at G2/M phase at 10.5 uM after 72 hrs by flow cytometry; assay type: functional, cell-based
Method in brief: (§2)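 Exponentially growing cells were treated for 72 h. Controls received complete medium with 0.5% DMSO for 72 h. Cells were fixed, incubated with RNase and stained. DNA content was measured on a FACScan flow cytometer, and the percentage of cells in each cell-cycle phase was determined.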

[3] = Cell cycle arrest in human NPC-TW01 cells assessed as accumulation at sub-G1 phase at 10.5 uM after 72 hrs by flow cytometry; assay type: functional, cell-based; method in brief: as §2
[4] = Cell cycle arrest in human NPC-TW01 cells assessed as accumulation at S phase at 10.5 uM after 72 hrs by flow cytometry; assay type: functional, cell-based; method in brief: as §2

| Structure (SMILES) | GI50 [1] | GI50 (NCI-H661) | GI50 (MT2) | Activity [2] | Activity [3] | Activity [4] |
| --- | --- | --- | --- | --- | --- | --- |
| O=C(COc1ccc2c(=O)c(-c3ccccc3)coc2c1)Nc1ccc(F)cc1 | 0.55 µM | > 10 µM | 2.5 µM | – | – | – |
| O=C(COc1ccc2oc(-c3ccccc3)cc(=O)c2c1)Nc1ccccc1 | 1.26 µM | 5.6 µM | 1.43 µM | – | – | – |
| COc1ccc(NC(=O)COc2ccc3oc(-c4ccccc4)cc(=O)c3c2)cc1 | 0.71 µM | 0.84 µM | 3.01 µM | 5.3% | 3.3% | 13.6% |
| O=C(COc1ccc2c(=O)cc(-c3ccccc3)oc2c1)Nc1ccc(-c2ccccc2)cc1 | 1.61 µM | 1.28 µM | 2.48 µM | – | – | – |
| O=C(COc1ccc2oc(-c3ccccc3)cc(=O)c2c1)Nc1ccc2ccccc2c1 | 6.75 µM | 6.71 µM | > 10 µM | – | – | – |
| O=C(COc1ccc2c(=O)cc(-c3ccccc3)oc2c1)Nc1ccc2ccccc2c1 | > 10 µM | > 10 µM | > 10 µM | – | – | – |
| O=C(COc1c(-c2ccccc2)oc2ccccc2c1=O)Nc1ccc(F)cc1 | 9.5 µM | > 10 µM | > 10 µM | – | – | – |
| O=C(COc1ccc2c(=O)c(-c3ccccc3)coc2c1)Nc1ccccc1 | > 10 µM | > 10 µM | > 10 µM | – | – | – |
| O=C(COc1ccc2oc(-c3ccccc3)cc(=O)c2c1)Nc1ccc(-c2ccccc2)cc1 | 0.64 µM | 9.71 µM | > 10 µM | – | – | – |
| O=C(COc1ccc2c(=O)c(-c3ccccc3)coc2c1)Nc1ccc2ccccc2c1 | 1.37 µM | > 10 µM | 7.68 µM | – | – | – |
| COc1ccc(NC(=O)COc2ccc3c(=O)cc(-c4ccccc4)oc3c2)cc1 | 5.97 µM | 5.5 µM | 6.7 µM | – | – | – |

Reference: ChEMBL document CHEMBL1156563, “Synthesis and antiproliferative evaluation of amide-containing flavone and isoflavone derivatives” (Bioorg Med Chem, 2008)
